Results taken from ChEMBL document CHEMBL4024770, “Augmentation of Anticancer Drug Efficacy in Murine Hepatocellular Carcinoma Cells by a Peripherally Acting Competitive N-Methyl-d-aspartate (NMDA) Receptor Antagonist” (J Med Chem, 2017).

How the values were obtained:
Mus musculus [1] = assay: Toxicity in mouse assessed as behavioral changes at 10 mg/kg, ip administered as bolus dose; assay type: organism-based; details: in vivo
Mus musculus [2] = species on record: Mus musculus; assay: Antagonist activity at NMDA receptor in Nras driven p53 deficient mouse HCC cell membranes assessed as potentiation of 5 uM sorafenib-mediated antiproliferative activity by measuring cell viability at 100 uM after 72 hrs by resazurin assay (reference value: […] +/- […]%)
Mus musculus [3] = species on record: Mus musculus; assay: Antagonist activity at NMDA receptor in Nras driven p53 deficient mouse HCC cell membranes assessed as potentiation of 1 uM sorafenib-mediated antiproliferative activity by measuring cell viability at 100 uM after 72 hrs by resazurin assay (reference value: […] +/- […]%)
Mus musculus [4] = species on record: Mus musculus; assay: Antagonist activity at NMDA receptor in Nras driven p53 deficient mouse HCC cell membranes assessed as Slc2a1 protein expression levels at 10 uM by […] analysis relative to control; design: scale not given: the % may be the effect or the level left
Outline: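 Mouse Nras-driven p53−/− HCC cells in DMEM with 10% FBS, exposed 48 h with or without 10 μM antagonist, washed, pelleted and snap-frozen. Crude membrane fraction isolated. 50 μg protein reduced, alkylated, precipitated, then Lys-C digested (3 h, rt) and trypsin digested (1:100, 37°C, 16 h). One unique peptide per transporter quantified by multiplexed SRM/MRM LC-MS/MS against stable isotope-labelled standards. Unpaired two-tailed t-test versus control, n=4.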

Liver = assay: AUC (0 to 240 mins) in mouse liver at 10 mg/kg, ip administered as bolus dose by LC-MS/MS analysis; assay type: ADME, organism-based; design: dose 10 mg/kg, time < 4 hr, route intraperitoneal; details: in vivo, 4 h
Outline: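 Adult male mice (25 ± 5 g) given a single 10 mg/kg i.p. bolus, prepared as a 5.0 mM solution in 0.9% NaCl. Animals were decapitated at five time points between 10 and 240 min. Plasma was precipitated with acetonitrile containing internal standard. Brain and liver were homogenized in water (1:3) and precipitated the same way. Analysis by LC-MS/MS, with AUC0–240, Cmax, tmax, t½β and liver/plasma ratio derived from the concentration-time data.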

`Cl.O=C(O)c1cc([C@H]2CCN[C@@H]2C(=O)O)ccc1Cl` was tested. Which Activity (Mus musculus [1]) did it give?
The Activity was “Non-Toxic”.

And the Activity (Mus musculus [2])?
The Activity was 35%.

And the Activity (Mus musculus [3])?
The Activity was 33%.

And the Activity (Mus musculus [4])?
Its Activity is 42%.

And the AUC (Liver)?
Its AUC is 575 nmol·min/g.
